# TRPC4 block: inhibitors of mouse TRPC4 channel, primary screen, Fluo4 calcium, HEK293 TRPC4beta/mu-opioid cells. Short transient receptor potential channel 4 (Mus musculus), Q9QUQ5. DAMGO-evoked Fluo4 calcium flux; active compounds read low. B-score at 10 µM. 300,000 compounds, 0.39% hits;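 active means B-score over 3 SD under the library average, no early fluorescence shift, positive overall ratio signal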
#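 Assay system – HEK293 line stably carrying TRPC4beta and mu-opioid receptor · Doses – single dose · Detection – Fluo4 calcium-dye fluorescence, kinetic read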
# TRPC4 act: activators of mouse TRPC4 channel, primary screen, Fluo4 calcium, HEK293 TRPC4beta/mu-opioid cells; Short transient receptor potential channel 4 (Mus musculus), Q9QUQ5; Fluo4 calcium fluorescence; active compounds read high; 310,000 compounds, 0.49% hits; B-score at 10 µM;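 active means B-score above 5 SD of library B-scores, and initial fluorescence ratio not above library mean plus 5 SD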;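 further: positive B-score marks a calcium rise read as TRPC4 activation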
#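 Incubation: 45 min room-temperature Fluo4 loading, 110 s read / System: HEK293 cells stably co-expressing mouse TRPC4beta and mu-opioid receptor / Signal: Fluo4 fluorescence, kinetic / Control set: buffer (low) and maximal DAMGO (high) / Measure: integrated baseline-normalised fluorescence ratio, converted to per-well B score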
# TRPC6 inh: mouse TRPC6 channel inhibitors, primary screen, cell-based, HEK293, membrane potential dye | AID 2553, 2010 | 310,000 compounds, 1.1% hits | ACh-evoked depolarization; active compounds read low | B-score at 10 µM;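 active means B-score under library mean minus 3 SD, initial fluorescence not abnormally high, positive integrated signal ratio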;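 further: B-score derived from integrated fluorescence ratio over the kinetic read; more negative B-score means stronger inhibition of depolarization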
# Target sequence (Q61143 whole entry, looked up): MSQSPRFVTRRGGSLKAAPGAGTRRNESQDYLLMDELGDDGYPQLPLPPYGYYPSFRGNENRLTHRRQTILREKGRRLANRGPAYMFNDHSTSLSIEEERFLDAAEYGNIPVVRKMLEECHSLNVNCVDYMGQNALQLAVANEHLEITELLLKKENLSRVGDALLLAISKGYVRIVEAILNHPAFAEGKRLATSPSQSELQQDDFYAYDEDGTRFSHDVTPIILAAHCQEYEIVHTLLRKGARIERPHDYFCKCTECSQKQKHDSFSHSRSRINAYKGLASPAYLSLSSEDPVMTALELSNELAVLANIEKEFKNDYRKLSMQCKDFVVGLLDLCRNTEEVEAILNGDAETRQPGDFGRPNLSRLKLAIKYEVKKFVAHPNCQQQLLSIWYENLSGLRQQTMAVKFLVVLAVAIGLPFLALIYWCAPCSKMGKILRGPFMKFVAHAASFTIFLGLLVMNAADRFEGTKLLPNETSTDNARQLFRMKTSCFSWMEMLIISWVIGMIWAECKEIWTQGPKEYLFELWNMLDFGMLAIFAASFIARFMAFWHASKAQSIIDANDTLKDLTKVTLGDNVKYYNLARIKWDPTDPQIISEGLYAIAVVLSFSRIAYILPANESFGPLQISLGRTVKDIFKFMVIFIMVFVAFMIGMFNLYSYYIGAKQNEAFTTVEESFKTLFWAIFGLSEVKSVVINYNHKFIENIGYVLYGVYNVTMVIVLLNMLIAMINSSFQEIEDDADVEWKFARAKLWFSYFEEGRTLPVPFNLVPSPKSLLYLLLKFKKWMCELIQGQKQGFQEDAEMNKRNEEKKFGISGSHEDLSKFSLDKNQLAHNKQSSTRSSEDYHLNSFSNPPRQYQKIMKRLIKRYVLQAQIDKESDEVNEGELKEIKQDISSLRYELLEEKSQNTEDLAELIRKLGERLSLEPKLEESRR
# TRPC4 PAM: positive allosteric modulators of TRPC4, primary screen, cell-based, mouse TRPC4beta, HEK293 mu-opioid, Fluo-4 calcium; Short transient receptor potential channel 4 (Mus musculus), Q9QUQ5; DAMGO EC20, Fluo-4 Ca2+ flux; active compounds read high; B-score at 10 µM; 310,000 compounds, 0.42% hits;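 active means B-score of calcium response area above 5 SD of library B-scores, with initial fluorescence ratio within 5 SD of library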;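 further: B-score of integrated fluorescence ratio over time as area under calcium response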
# TRPC6 activator: mouse TRPC6 channel activators, primary screen, cell-based, HEK293, membrane potential dye; Short transient receptor potential channel 6 (Mus musculus), Q61143; HEK293-TRPC6 membrane potential dye fluorescence; active compounds read high; B-score at 10 µM; 310,000 compounds, 0.13% hits; AID 2550, 2010;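 active means B-score of the integrated fluorescence ratio above library mean plus 3 SD, and starting fluorescence ratio within library mean plus 5 SD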;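 further: higher score means more depolarization so channel activation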
# TRPC4 spec 2: second selectivity test of TRPC6 inhibitors: effect on mouse TRPC4 | inhibition, % at 10 µM | 920 compounds, 42% hits | shares compounds with TRPC6 inh | HEK293 TRPC4/MOR, membrane potential dye fluorescence; channel activated by saturating DAMGO dose;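 active means compounds whose fluorescence signal differed from control wells by over 3 SD, either direction, in both duplicate plates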
# TRPC4 spec: mouse TRPC4 modulation by TRPC6 hits, confirmation, selectivity assay for TRPC6 inhibitor project, cell-based, HEK293 TRPC4/mu-opioid, membrane potential dye; shares compounds with TRPC6 inh; membrane potential fluorescence; activity change, negative = inhibition, % at 10 µM; 920 compounds, 61% hits; AID 2777, 2010;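 active means rise or fall in signal beyond 3 SD of buffer-only wells in both replicate plates, either sign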;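 further: integrated kinetic ratio of fluorescence range over baseline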
# HEK293 MPD ctr 2-1: nonspecific membrane potential effects, parental HEK293, confirmation, counter-screen for TRPC6 inhibitor project, cell-based, second counter screen. shares compounds with TRPC6 inh. parental HEK293 membrane potential dye fluorescence; maximal acetylcholine challenge after compound addition. signal change vs control, % at 10 µM. 920 compounds, 31% hits;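 active means membrane potential signal moving either way by over 3 SD of the maximum-effect control, in both duplicate plates, meaning non-specific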
# HEK293 MPD ctr-1: membrane potential modulation in parental HEK293, confirmation, counter-screen for TRPC6 inhibitor project, cell-based | shares compounds with TRPC6 inh | parental HEK293 membrane potential dye fluorescence | membrane potential signal change, % at 10 µM | 920 compounds, 60% hits | AID 2780, 2010;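 active means membrane potential signal shifting up or down by more than 3 SD of buffer-only wells, on both duplicate plates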
# HEK293 MPD ctr-2: parental HEK293 membrane potential modulation, confirmation, counter-screen for TRPC6 modulator project, cell-based; 2,400 compounds, 51% hits; membrane potential dye fluorescence; shares compounds with TRPC6 inh; membrane potential signal change, % at 10 µM;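 active means membrane potential signal moves up or down beyond 5 SD from buffer-only wells, on both duplicate plates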
# HEK293 MPD ctr 2-2: second counter-screen for TRPC6 modulators: effect in parental HEK293 cells. 2,400 compounds, 14% hits. membrane potential dye fluorescence; after compound, maximal acetylcholine stimulation. inhibition, % at 10 µM. AID 488926. shares compounds with TRPC6 inh;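 active means membrane potential signal drops by more than 5 SD from the mean control signal, in both duplicate plates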;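 further: plate controls were acetylcholine ECmax control wells for no effect and buffer only wells for full effect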
# TRPC4 ctr mod: TRPC4 modulation by TRPC6 hit compounds, confirmation, selectivity assay for TRPC6 modulator project, cell-based, HEK293 TRPC4/mu-opioid, membrane potential dye, mouse; shares compounds with TRPC6 inh; membrane potential fluorescence; percent change from control (negative = decrease, positive = increase), % at 10 µM; 2,400 compounds, 69% hits; AID 488927, 2010;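 active means membrane potential signal moved up or down beyond 5 SD of buffer control wells, in both duplicate plates, actives on both sides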;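 further: plate controls were assay buffer wells for no effect and DAMGO maximal-effect wells for full effect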
# TRPC4/MOR inh 2: second selectivity test of TRPC6 modulators against mouse TRPC4 | shares compounds with TRPC6 inh | HEK293 TRPC4/mu-opioid, membrane potential dye fluorescence; stimulated with maximal-effect DAMGO | inhibition, % at 10 µM | 2,400 compounds, 55% hits | AID 488928;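 active means drop in membrane potential signal beyond 5 SD of the control wells in both duplicate plates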;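 further: TRPC4 counter screen for TRPC6 hits run under conditions tuned for TRPC6 not TRPC4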
# TRPC6 inh conf: mouse TRPC6 channel inhibitors, confirmation, HEK293 cells, membrane potential dye, duplicate; shares compounds with TRPC6 inh; 3,300 compounds, 43% hits; inhibition, % at 10 µM; ACh-evoked depolarization; AID 488960, 2010;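 active means fluorescence ratio falls more than 5 SD below the full-stimulation control mean, in both duplicate runs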;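 further: integrated fluorescence ratio of peak minus minimum over baseline after agonist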
# TRPC6 act conf: mouse TRPC6 channel activators, confirmation, HEK293 cells, membrane potential dye, duplicate; shares compounds with TRPC6 inh; 2,800 compounds, 11% hits; HEK293-TRPC6 membrane potential dye fluorescence, FDSS; AID 488961, 2010; activation, % at 10 µM;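 active means ratio signal rise beyond 5 SD above unstimulated control wells' mean, seen in both duplicate runs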;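 further: plate controls were buffer EC0 wells for no effect and acetylcholine ECmax response for full effect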
# Active calls of the source: *; i = inactive; . = no result shown; + = active, no number. In the library only some 2.3% were active in any assay of this set; here they are far more common.
SMILES,TRPC4 block,TRPC4 act,TRPC6 inh,TRPC4 PAM,TRPC6 activator,HEK293 MPD ctr-2,HEK293 MPD ctr 2-2,TRPC4 ctr mod,TRPC4/MOR inh 2,TRPC6 inh conf,TRPC6 act conf,others
COCCNC(=O)/C(C#N)=c1\s/c(=C\c2ccccc2OC(F)F)c(=O)n1Cc1ccccc1,i,i,i,i,i,.,.,.,.,.,.,
CCSc1nc2ccccc2c(=O)n1CCc1ccc(OC)c(OC)c1,i,i,i,i,i,.,.,.,.,.,.,
COc1cc(Nc2c3c(nc4ccccc24)CCC3)cc(OC)c1OC,i,i,i,i,i,.,.,.,.,.,.,
N=c1c(C(=O)NCC2CCCO2)cc2c(=O)n3ccccc3nc2n1Cc1ccccc1Cl (stereo not given),i,i,-6.7*,78*,i,.,.,.,.,i,i,TRPC4 spec 2=48%*;TRPC4 spec=i;HEK293 MPD ctr 2-1=i;HEK293 MPD ctr-1=-456%*
Cc1ccc(N2CC(O)(c3cccs3)[N+]3=C2CCCC3)cc1 (stereo not given),i,i,-5.2*,i,i,104%*,i,16%*,38%*,i,.,
C[N+]1(CN2C(=O)C3C4C=CC(C4)C3C2=O)CCCCC1 (stereo not given),i,i,-5.6*,i,i,i,i,i,i,48%*,i,
Cc1[nH]n(-c2ccccc2)c(=O)c1/C=N/NC(=O)c1ccc(O)cc1O,i,i,i,i,i,.,.,.,.,.,.,
CCOC(=O)C1=C(CS(=O)(=O)c2ccccc2)NC(=O)NC1c1cc(OC)c(O)c(OC)c1 (stereo not given),i,i,i,i,i,.,.,.,.,.,.,
c1ccc(Nc2nc(NCC3CCCO3)c3ccccc3n2)cc1 (stereo not given),-6*,i,-8.8*,i,i,.,.,.,.,53%*,i,TRPC4 spec 2=31%*;TRPC4 spec=-15%*;HEK293 MPD ctr 2-1=i;HEK293 MPD ctr-1=-135%*
CCOC(=O)c1c(-c2ccccc2)csc1NC(=O)/C(C#N)=C/c1ccc(O)c(OC)c1,i,i,i,i,35*,438%*,i,92%*,i,i,129%*,
COc1ccc(/C=N/OCc2ccc(Br)cc2)c(OC)c1,i,i,i,i,i,.,.,.,.,.,.,
Cc1ccc(Nc2nc(N)c3ccccc3n2)cc1Cl,i,i,-6.5*,i,i,-128%*,83%*,-35%*,79%*,75%*,i,
O=C(CSc1nnc(COc2ccc(Cl)cc2)o1)NC1CC2CCC1C2 (stereo not given),i,i,i,i,i,.,.,.,.,.,.,
COCC(C)NC(=O)c1ccc(CN2CCc3ccccc3C2)cc1 (stereo not given),i,i,-6.9*,i,i,.,.,.,.,i,i,TRPC4 spec 2=i;TRPC4 spec=i;HEK293 MPD ctr 2-1=i;HEK293 MPD ctr-1=0.8%*
CN(C)CCNC(=O)c1c(NC(=O)c2ccccc2)sc2c1CCCC2,i,97*,-5.6*,i,i,-150%*,i,-24%*,80%*,53%*,i,
Oc1ccc(-c2[nH]ncc2-c2ccc(Br)cc2)c(O)c1,i,i,-5.3*,i,i,-72%*,i,-16%*,68%*,50%*,i,
N#Cc1ncc(-c2ccc3c(c2)OCCOCCOCCOCCO3)nc1C#N,i,i,i,i,i,.,.,.,.,.,.,
CCN(CC)c1ccc(NC(=O)COc2ccc(C#N)cc2)cc1S(=O)(=O)Nc1ccc(OC)cc1,i,i,i,i,i,.,.,.,.,.,.,
CN1CCCC1CCNc1ccc2c(=O)c3ccccc3oc2c1 (stereo not given),i,i,-9.5*,i,i,.,.,.,.,i,i,TRPC4 spec 2=74%*;TRPC4 spec=-10%*;HEK293 MPD ctr 2-1=i;HEK293 MPD ctr-1=i
COc1ccc(C)cc1Nc1nc(N)c2ccccc2n1,i,i,-10*,i,i,-221%*,112%*,-52%*,91%*,100%*,i,
O=C(Nc1cc(Cl)cc(Cl)c1)Nc1cnccn1,i,i,i,i,i,.,.,.,.,.,.,
COc1ccc2c(c1)Sc1ccccc1N2CCN(C)C,i,50*,-5.1*,i,i,i,i,39%*,82%*,52%*,i,
O=C(c1ccccc1Cl)N1CCN(Cc2ccc3c(c2)OCO3)CC1,i,i,i,i,13*,i,i,i,i,i,32%*,
O=[N+]([O-])c1ccc(C[n+]2cccc3c4ccccc4ccc32)cc1,i,i,-6*,i,i,-434%*,i,-61%*,64%*,51%*,i,
